Experiments:
[1] = Antioxidant activity assessed as galvinoxyl free radical scavenging activity; format: functional
[2] = Antioxidant activity assessed as galvinoxyl free radical scavenging activity at 1 uM relative to control; format: functional
[3] = Antioxidant activity assessed as galvinoxyl free radical scavenging activity at 2 uM relative to control; format: functional
[4] = Antioxidant activity assessed as galvinoxyl free radical scavenging activity at 10 uM relative to control; format: functional
[5] = Antioxidant activity assessed as galvinoxyl free radical scavenging activity at 20 uM relative to control; format: functional
[6] = Antioxidant activity assessed as galvinoxyl free radical scavenging activity at 100 uM relative to control; format: functional
[7] = tested on: Radical scavenging activity; experiment: Antioxidant activity assessed as DPPH free radical scavenging activity; format: functional
[8] = tested on: Radical scavenging activity; experiment: Antioxidant activity assessed as DPPH free radical scavenging activity at 1 uM relative to control; format: functional
[9] = tested on: Radical scavenging activity; experiment: Antioxidant activity assessed as DPPH free radical scavenging activity at 2 uM relative to control; format: functional
[10] = tested on: Radical scavenging activity; experiment: Antioxidant activity assessed as DPPH free radical scavenging activity at 10 uM relative to control; format: functional
[11] = tested on: Radical scavenging activity; experiment: Antioxidant activity assessed as DPPH free radical scavenging activity at 20 uM relative to control; format: functional
[12] = tested on: Radical scavenging activity; experiment: Antioxidant activity assessed as DPPH free radical scavenging activity at 100 uM relative to control; format: functional
HCT-116 [13] = experiment: Cytotoxicity against human HCT116 cells assessed as growth inhibition after 72 hrs by MTT assay; format: functional, cell-based; conditions: HCT-116, 72 h
A549 = experiment: Cytotoxicity against human A549 cells assessed as growth inhibition after 72 hrs by MTT assay; format: functional, cell-based; conditions: A549, 72 h
HepG2 [14] = experiment: Cytotoxicity against human HepG2 cells assessed as growth inhibition after 72 hrs by MTT assay; format: functional, cell-based; conditions: HepG2, 72 h
SGC-7901 = experiment: Cytotoxicity against human SGC7901 cells assessed as growth inhibition after 72 hrs by MTT assay; format: functional, cell-based; conditions: SGC-7901, 72 h
[15] = Aqueous solubility of the compound by UV-vis absorption spectroscopic analysis; format: physicochemical
HepG2 [16] = experiment: Cell cycle arrest in human HepG2 cells assessed as accumulation at G2/M phase at 30 uM after 12 hrs by propidium iodide staining-based FACS flow cytometric analysis (reference value: 33.98%); format: functional
HepG2 [17] = experiment: Cell cycle arrest in human HepG2 cells assessed as accumulation at S phase at 30 uM after 12 hrs by propidium iodide staining-based FACS flow cytometric analysis (reference value: 22.47%); format: functional
HepG2 [18] = experiment: Cell cycle arrest in human HepG2 cells assessed as accumulation at G0/G1 phase at 30 uM after 12 hrs by propidium iodide staining-based FACS flow cytometric analysis (reference value: 22.94%); format: functional
[19] = Stability of the compound in phosphate-buffered solution assessed as drug degradation under daylight condition at […] measured within 120 mins by UV-vis absorption spectroscopic analysis in presence of FBS; format: physicochemical; conditions: buffer, 2 h
Outline: (§1)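 Absorbance at 410 nm followed over time in phosphate-buffered solution (pH 7.4) under daylight, without or with 0.1% FBS; stability expressed as A/A0 relative to the 0 min reading.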

[20] = Stability of the compound in phosphate-buffered solution assessed as drug degradation under daylight condition at […] measured within 120 mins by UV-vis absorption spectroscopic analysis in absence of FBS; format: physicochemical; conditions: buffer, 2 h; outline: as §1
HCT-116 [21] = experiment: Ratio of curcumin IC50 to compound IC50 for human HCT116 cells; format: functional
HepG2 [22] = experiment: Ratio of curcumin IC50 to compound IC50 for human HepG2 cells; format: functional

| IC50 [1] | IC50 [7] | Stability [19] | Stability [20] | SMILES | Activity [2] | Activity [3] | Activity [4] | Activity [5] | Activity [6] | Activity [8] | Activity [9] | Activity [10] | Activity [11] | Activity [12] | IC50 (HCT-116 [13]) | IC50 (A549) | IC50 (HepG2 [14]) | IC50 (SGC-7901) | other results |
| --- | --- | --- | --- | --- | --- | --- | --- | --- | --- | --- | --- | --- | --- | --- | --- | --- | --- | --- | --- |
| 45 µM | 2.3 µM |  |  | CN(C)Cc1cc(/C=C2\CC/C(=C\c3ccc(O)c(CN(C)C)c3)C2=O)ccc1O | 3.8% | 13.3% | 30.6% | 46.8% | 71.8% | 24.8% | 54% | 67.4% | 86.8% | 90.4% | 142 µM | 78.1 µM | 43.6 µM | 57.3 µM |  |
|  |  |  |  | CN(C)Cc1cc(/C=C/C(=O)/C=C/c2ccc(O)c(CN(C)C)c2)ccc1O.Cl.Cl |  |  |  |  |  |  |  |  |  |  |  |  |  |  | solubility [15]: 368 mg/mL |
| > 100 µM | 26.5 µM |  |  | COc1cc(/C=C/C(=O)CC(=O)/C=C/c2ccc(O)c(OC)c2)ccc1O [CURCUMIN] | 4.6% | 5.8% | 13.7% | 22.2% | 45% | 0.3% | 2.4% | 23.1% | 42% | 87.2% | 41.5 µM | 32.2 µM | 78.7 µM | 29 µM | Activity (HepG2 [16]): 50.2%; Activity (HepG2 [17]): 29.33%; Activity (HepG2 [18]): 20.46% |
|  |  |  |  | CN(C)Cc1cc(/C=C2\CCC/C(=C\c3ccc(O)c(CN(C)C)c3)C2=O)ccc1O.Cl.Cl |  |  |  |  |  |  |  |  |  |  |  |  |  |  | solubility [15]: 303 mg/mL |
| 16.3 µM | 4.8 µM | Stable | Stable | COc1cc(/C=C2\CCC/C(=C\c3cc(CN(C)C)c(O)c(OC)c3)C2=O)cc(CN(C)C)c1O | 8.3% | 21.1% | 38.9% | 52.9% | 58.9% | 24.7% | 40.1% | 55% | 82.8% | 86.3% | 65.9 µM | 51.8 µM | 24.3 µM | 25.8 µM |  |
| 65.9 µM | 2 µM |  |  | CN(C)Cc1cc(/C=C2\CCC/C(=C\c3cc(CN(C)C)c(O)c(CN(C)C)c3)C2=O)ccc1O | 13.4% | 21.3% | 36.5% | 38.7% | 52.3% | 25.9% | 54.5% | 66.6% | 85.7% | 90.3% | 64.7 µM | 35.5 µM | 49.5 µM | 45.3 µM |  |
| 66.6 µM | 18.6 µM | Unstable | Unstable | COc1cc(/C=C/C(=O)CC(=O)/C=C/c2ccc(O)c(CN(C)C)c2)ccc1O | 0% | 3.1% | 16.5% | 37.8% | 51.9% | 1.1% | 5% | 23.4% | 51.7% | 91.2% | 3.7 µM | 20.2 µM | 5.2 µM | 23.5 µM | Ratio IC50 (HCT-116 [21]): >10; Ratio IC50 (HepG2 [22]): >10; Activity (HepG2 [16]): 24.97%; Activity (HepG2 [17]): 45.63%; Activity (HepG2 [18]): 29.4% |
|  |  |  |  | COc1cc(/C=C/C(=O)CC(=O)/C=C/c2ccc(O)c(C[N+](C)(C)C)c2)ccc1O |  |  |  |  |  |  |  |  |  |  |  |  | 126 µM | 321 µM |  |
|  |  | Stable | Stable | CN(C)Cc1cc(/C=C2\CCC/C(=C\c3ccc(O)c(CN(C)C)c3)C2=O)ccc1O |  |  |  |  |  |  |  |  |  |  |  |  |  |  |  |
| 56.3 µM | 1.8 µM |  |  | COc1cc(/C=C2\CC/C(=C\c3cc(CN(C)C)c(O)c(OC)c3)C2=O)cc(CN(C)C)c1O | 8.6% | 12.8% | 35.3% | 48% | 58.6% | 38.6% | 47.9% | 50.9% | 82% | 88.6% | 24.4 µM |  | 46.2 µM |  |  |

Reference: ChEMBL document CHEMBL2390868, “Design and synthesis of dimethylaminomethyl-substituted curcumin derivatives/analogues: potent antitumor and antioxidant activity, improved stability and aqueous solubility compared with curcumin” (Bioorg Med Chem Lett, 2013)
